Source: ChEMBL document CHEMBL1138229, “Novel cyano- and amidino-substituted derivatives of styryl-2-benzimidazoles and benzimidazo[1,2-a]quinolines. Synthesis, photochemical synthesis, DNA binding, and antitumor evaluation, part 3” (J Med Chem, 2007)
pIC50: −log10 of the molar value. Calls of active or inactive are those of the source. The rule behind the calls is not given here.

Key:
HeLa [1] = experiment: Cell cycle arrest in human HeLa cells assessed as accumulation at G2/M phase after 48 hrs at 5 uM; format: functional
Outline: (§1)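 Cells seeded at 2 × 10^5 per well and incubated overnight before compound at 5 × 10^-6 M. After 24, 48 or 72 h, attached and floating cells were pooled, PBS-washed and fixed in 70% ethanol. RNase A (0.1 µg/µl, 37 °C, 15 min), then propidium iodide 1 µg/mL; flow cytometry of 20 000 events. Results given as percent of cells per phase; significance at p < 0.05.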

SW-620 [2] = experiment: Cell cycle arrest in human SW620 cells assessed as accumulation at G1/G0 phase after 24 hrs at 5 uM; format: functional; outline: as §1
Homo sapiens = organism: Homo sapiens; experiment: Inhibition of Topoisomerase 2-mediated pRYG DNA relaxation activity
Outline: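 Supercoiled pRYG plasmid with 8 units purified topo II in assay buffer. Test compound or etoposide added as 2 µL of a 1 mM stock per 20 µL reaction. Incubation 37 °C for 30 min; stopped with SDS, then proteinase K (50 µg/mL, 37 °C, 15 min). Gel electrophoresis, post-stained with ethidium bromide 0.5 µg/mL, UV imaging of supercoiled-to-relaxed conversion.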

DNA = experiment: Binding affinity to calf thymus DNA by thermal melting temperature assay; format: nucleic-acid assay; conditions: Bos taurus
Outline: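 ct-DNA (as phosphate concentration) in sodium cacodylate buffer pH 7.0, I = 0.05 mol dm-3. Compound/polynucleotide ratio r = 0.3. Absorbance at 260 nm followed against temperature, ligand absorbance subtracted. Tm taken as transition midpoint by first derivative or tangent method. ΔTm = Tm(complex) − Tm(free DNA), averaged over at least two runs, error ±0.5 °C.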

HeLa [3] = experiment: Cell cycle arrest in human HeLa cells assessed as accumulation at S phase after 72 hrs at 5 uM; format: functional; outline: as §1
SW-620 [4] = experiment: Cell cycle arrest in human SW620 cells assessed as accumulation at G2/M phase after 72 hrs at 5 uM; format: functional; outline: as §1
SW-620 [5] = experiment: Cell cycle arrest in human SW620 cells assessed as accumulation at G2/M phase after 24 hrs at 5 uM; format: functional; outline: as §1
HEp-2 = experiment: Antitumor activity against human Hep2 cells after 72 hrs by MTT assay; format: functional, cell-based; conditions: HEp-2, 72 h
Outline: (§2)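 Cells from ATCC grown as monolayers in DMEM with 10% FBS, 2 mM L-glutamine, penicillin/streptomycin, 5% CO2, 37 °C. Seeded on day 0 at 1 × 10^4/mL (2 × 10^4/mL for MCF-7). Five 10-fold dilutions (10^-8 to 10^-4 mol/L) added, then 72 h exposure. MTT read at 570 nm; percent growth vs time-zero and untreated controls. IC50 by linear regression; quadruplicates, three experiments.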

HeLa [6] = experiment: Cell cycle arrest in human HeLa cells assessed as accumulation at G2/M phase after 72 hrs at 5 uM; format: functional; outline: as §1
SW-620 [7] = experiment: Cell cycle arrest in human SW620 cells assessed as accumulation at G1/G0 phase after 48 hrs at 5 uM; format: functional; outline: as §1
SW-620 [8] = experiment: Cell cycle arrest in human SW620 cells assessed as accumulation at S phase after 48 hrs at 5 uM; format: functional; outline: as §1
SW-620 [9] = experiment: Cell cycle arrest in human SW620 cells assessed as accumulation at S phase after 24 hrs at 5 uM; format: functional; outline: as §1
MIA PaCa-2 = experiment: Antitumor activity against human MiaPaCa2 cells after 72 hrs by MTT assay; format: functional, cell-based; conditions: MIA PaCa-2, 72 h; outline: as §2
HeLa [10] = experiment: Cell cycle arrest in human HeLa cells assessed as accumulation at G2/M phase after 24 hrs at 5 uM; format: functional; outline: as §1
SW-620 [11] = experiment: Cell cycle arrest in human SW620 cells assessed as accumulation at G1/G0 phase after 72 hrs at 5 uM; format: functional; outline: as §1
MCF7 = experiment: Antitumor activity against human MCF7 cells after 72 hrs by MTT assay; format: functional, cell-based; conditions: MCF7, 72 h; outline: as §2
HeLa [12] = experiment: Cell cycle arrest in human HeLa cells assessed as accumulation at G0/G1 phase after 72 hrs at 5 uM; format: functional; outline: as §1
HeLa [13] = experiment: Cell cycle arrest in human HeLa cells assessed as accumulation at Sub G1 phase after 48 hrs at 5 uM; format: functional; outline: as §1
HeLa [14] = experiment: Cell cycle arrest in human HeLa cells assessed as accumulation at G0/G1 phase after 24 hrs at 5 uM; format: functional; outline: as §1
HeLa [15] = experiment: Cell cycle arrest in human HeLa cells assessed as accumulation at G0/G1 phase after 48 hrs at 5 uM; format: functional; outline: as §1
SW-620 [16] = experiment: Antitumor activity against human SW620 cells after 72 hrs by MTT assay; format: functional, cell-based; conditions: SW-620, 72 h; outline: as §2
HeLa [17] = experiment: Cell cycle arrest in human HeLa cells assessed as accumulation at S phase after 48 hrs at 5 uM; format: functional; outline: as §1
SW-620 [18] = experiment: Cell cycle arrest in human SW620 cells assessed as accumulation at Sub G1 phase after 48 hrs at 5 uM; format: functional; outline: as §1
HeLa [19] = experiment: Cell cycle arrest in human HeLa cells assessed as accumulation at Sub G1 phase after 72 hrs at 5 uM; format: functional; outline: as §1
HeLa [20] = experiment: Cell cycle arrest in human HeLa cells assessed as accumulation at S phase after 24 hrs at 5 uM; format: functional; outline: as §1
HeLa [21] = experiment: Cell cycle arrest in human HeLa cells assessed as accumulation at Sub G1 phase after 24 hrs at 5 uM; format: functional; outline: as §1
SW-620 [22] = experiment: Cell cycle arrest in human SW620 cells assessed as accumulation at S phase after 72 hrs at 5 uM; format: functional; outline: as §1
SW-620 [23] = experiment: Cell cycle arrest in human SW620 cells assessed as accumulation at Sub G1 phase after 72 hrs at 5 uM; format: functional; outline: as §1
[24] = Antiproliferative activity against human […] fibroblast after 72 hrs by MTT assay; format: functional; outline: as §2
SW-620 [25] = experiment: Cell cycle arrest in human SW620 cells assessed as accumulation at Sub G1 phase after 24 hrs at 5 uM; format: functional; outline: as §1
HeLa [26] = experiment: Antitumor activity against human HeLa cells after 72 hrs by MTT assay; format: functional, cell-based; outline: as §2
SW-620 [27] = experiment: Cell cycle arrest in human SW620 cells assessed as accumulation at G2/M phase after 48 hrs at 5 uM; format: functional; outline: as §1

Row | SMILES | Activity (SW-620 [2]) [%] | Activity (Homo sapiens) | ΔTm (DNA) [°C] | Activity (SW-620 [4]) [%] | Activity (SW-620 [5]) [%] | pIC50 (HEp-2) | Activity (SW-620 [7]) [%] | Activity (SW-620 [8]) [%] | Activity (SW-620 [9]) [%] | pIC50 (MIA PaCa-2) | Activity (SW-620 [11]) [%] | pIC50 (MCF7) | pIC50 (SW-620 [16]) | Activity (SW-620 [18]) [%] | Activity (SW-620 [22]) [%] | Activity (SW-620 [23]) [%] | pIC50 [24] | Activity (SW-620 [25]) [%] | pIC50 (HeLa [26]) | Activity (SW-620 [27]) [%] | also measured
1 | Cl.c1ccc2c(c1)ccc1nc3ccc(C4=NCCN4)cc3n12 | 12 | Active | 4.9 | 54 | 49 | 5.70 | 25 | 26 | 39 | 6.00 | 30 | 5.70 | 6.40 | 12 | 17 | 13 | 5.70 | 3 | 5.70 | 49 | Activity (HeLa [1]): 32%; Activity (HeLa [3]): 32%; Activity (HeLa [6]): 40%; Activity (HeLa [10]): 26%; Activity (HeLa [12]): 28%; Activity (HeLa [13]): 2%; Activity (HeLa [14]): 32%; Activity (HeLa [15]): 34%; Activity (HeLa [17]): 36%; Activity (HeLa [19]): 3%; Activity (HeLa [20]): 42%; Activity (HeLa [21]): 2%
2 | C(=C/c1nc2ccc(C3=NCCN3)cc2[nH]1)/c1ccccc1.Cl | 36 | Active | 1 | 21 | 19 | 4.57 | 46 | 39 | 45 | 4.60 | 49 | 4.77 | 4.35 | 1 | 30 | 0.8 | 4.00 | 0.5 | 4.46 | 15 | 
